Neddyl block – inhibitors of cullin neddylation, primary screen, biochemical, TR-FRET, uHTS, NAE and Ubc12; AID 651699, 2012; 360,000 tested, 0.58% active; inhibition, % at 25 µM; NEDD8-conjugating enzyme Ubc12 (Homo sapiens) + NEDD8-activating enzyme E1 regulatory …; in the data active = inhibition above about 36%
Target sequence (P61081 whole entry, looked up): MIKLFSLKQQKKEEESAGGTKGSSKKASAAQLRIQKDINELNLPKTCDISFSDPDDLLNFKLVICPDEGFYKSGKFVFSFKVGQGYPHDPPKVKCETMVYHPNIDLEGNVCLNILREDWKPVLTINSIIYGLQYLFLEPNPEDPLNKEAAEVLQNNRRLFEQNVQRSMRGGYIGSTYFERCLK
Target sequence (Q13564 whole entry, looked up): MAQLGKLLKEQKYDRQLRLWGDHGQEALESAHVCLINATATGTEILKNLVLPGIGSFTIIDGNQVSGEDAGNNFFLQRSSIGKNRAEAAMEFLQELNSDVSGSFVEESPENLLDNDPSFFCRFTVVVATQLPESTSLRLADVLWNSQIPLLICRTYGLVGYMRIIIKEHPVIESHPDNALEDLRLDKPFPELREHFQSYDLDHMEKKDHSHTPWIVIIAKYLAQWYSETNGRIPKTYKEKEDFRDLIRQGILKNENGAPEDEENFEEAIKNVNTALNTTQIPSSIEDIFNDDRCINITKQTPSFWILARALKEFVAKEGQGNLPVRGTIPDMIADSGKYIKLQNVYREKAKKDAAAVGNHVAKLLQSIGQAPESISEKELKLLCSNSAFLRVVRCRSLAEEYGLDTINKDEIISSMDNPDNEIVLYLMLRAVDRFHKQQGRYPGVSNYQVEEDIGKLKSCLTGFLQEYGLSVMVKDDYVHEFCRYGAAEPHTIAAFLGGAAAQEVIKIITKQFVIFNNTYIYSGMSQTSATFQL
procasp7 counter – procaspase-7 activators, primary screen, counter-screen for procaspase-3 activator project, biochemical, absorbance, HTS, human | 330,000 tested, 0.093% active | recombinant procaspase-7, Ac-DEVD-pNA absorbance 405 nm; D23A/D198A/D206A triple mutant, cannot self-cleave; scale: DMSO 0, 5 µM enzyme 100 | AID 463210, 2010 | Caspase-7 (Homo sapiens), P55210 | activation, % at 8.5 µM;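 active = percent activation above the screen-wide mean plus 3 SD, cut at about 25% in these data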
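Detection: p-Nitroaniline absorbance at 405 nm, read at 0 and 120 min; system: Uncleavable procaspase-7 mutant enzyme; evaluation: % activation from two-timepoint absorbance difference, scaled to controls; times: 1 h enzyme–compound preincubation and 2 h substrate reaction, both 25 °C; buffer or medium: Zinc-free HEPES pH 7.4 with 300 mM NaCl, 0.01% Triton X-100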
procasp3 activ – activators of human procaspase-3 D3A mutant, primary screen, biochemical, absorbance, PC-3 D3A mutant, single concentration | Caspase-3 (Homo sapiens), P42574 | activation, % at 8.5 µM | 330,000 tested, 0.11% active | AID 463141, 2010 | recombinant procaspase-3 D3A, Ac-DEVD-pNA absorbance 405 nm;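 active = activation above the mean of all tested compounds plus 3 SD, cut at about 21% in these data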;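 also: 0% = DMSO alone and 100% = DMSO wells spiked with extra 5 µM PC-3 D3A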
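Test system: Procaspase-3 D3A mutant; medium: Zinc-free HEPES/NaCl buffer with 0.01% Triton X-100 at pH 7.4; reagent: DEVD-pNA substrate; doses: one concentration, 8.5 µM nominal, 0.8% DMSO; times: 1 h preincubation plus 2 h reaction at 25 °C; signal: Epi-absorbance at 405 nm of released p-nitroaniline, 0 and 120 min; replicates: singlicate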
GAA850 FXN act – FXN promoter activators, primary screen, cell-based, luciferase luminescence, HEK293 lucGAA850. HEK293 lucGAA850 FXN promoter luciferase reporter, 24 h; percent of 10 µM SAHA response. activation, % at 6 µM. 360,000 tested, 0.56% active. AID 540364, 2011;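 active = activation above the average of all compounds screened plus 3 SD, cutoff fixed separately per campaign, cut at about 7.5% in these data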;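 also: 0% = DMSO wells and 100% = 10 µM SAHA wells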
Calb FLC – C. albicans growth inhibition with fluconazole, primary screen, CaCi-2 strain, Alamar Blue fluorescence | growth inhibition, % (concentration not given with the values) | 300,000 tested, 0.57% active | C. albicans CaCi-2 + fluconazole, 48 h;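 active = growth inhibition above about 58% in most replicates, limit read from the data, passing the limit was not always enough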;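 also: all wells also contain fluconazole at 8 µg/ml as a sub-toxic cotreatment; 0% = median of DMSO wells and 100% = median of geldanamycin control wells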
HIF activator – HIF pathway transcriptional activators, primary screen, cell-based, U2OS HRE-luciferase, luminescence. AID 1910, 2009. activation, % at 7.5 µM (by protocol). 300,000 tested, 0.32% active. U2OS HRE-luciferase reporter; normalized: DMSO 0%, desferrioxamine 100%;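 active = mean activation of at least 10% of the iron chelator positive control signal, with at least half of replicates also reaching 10%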
Neddyl inh conf – blockade of NEDD8 conjugation to cullin – biochemical, TR-FRET, single concentration, confirmation | shares compounds with Neddyl block | TR-FRET cullin neddylation biochemical assay | calls only at 25 µM | 1,800 tested, 13% active | AID 652217, 2013; in the data active = inhibition above about 40%;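 also: neddylation substrate is the cullin 1 ring ligase complex with SKP2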
An asterisk follows results filed as active; i = inactive; . = no result given; + = active, no number. An excerpt weighted towards active compounds, which were near 1.9% of everything screened.

SMILES | Neddyl block | procasp7 counter | procasp3 activ | GAA850 FXN act | Calb FLC | HIF activator | Neddyl inh conf
Oc1ccccc1C=NNC(=S)Nc1ccc(F)cc1 | 45* | . | . | -5 | . | . | .
O=[N+]([O-])c1ccc(NN=CC2CCCCCC2)c([N+](=O)[O-])c1 | -9 | . | . | . | . | . | .
NC1=Nc2cccc3cccc1c23 | 49* | -1 | -9 | 1 | 20 | -1 | i
CC(C)Sc1nnc(-c2ccc(S(=O)(=O)N3CCOCC3)cc2)n1C | 44* | -5 | 4 | 2 | 5 | 0 | i
Nc1c2c(=O)oc(-c3ccccc3)cc2nn1-c1ccccc1 | 50* | 7 | -5 | 1 | -3 | 5 | +
CC(c1ccco1)N(C(=O)C12CC3CC(CC(C3)C1)C2)c1ccccn1 (stereo not drawn) | 4 | 1 | -1 | 2 | -2 | 0 | .
N#Cc1ccccc1N=Cc1ccc(Br)cc1 | 6 | 9 | 11 | 0 | -1 | 0 | .
Cc1cc(=O)oc2cc(OCC(O)Cn3ccnc3)ccc12 (stereo not drawn) | 40* | 6 | 7 | -2 | -3 | 0 | i
COc1ccc(Nc2nnc(-c3ccc(C)cc3)c3ccccc23)cc1C(=O)N1CCCCC1 | 44* | 5 | -1 | -1 | 41 | 0 | i
O=C(Nc1cccc2c1CCCC2)c1cc(C2CCCCN2C(=O)c2cccs2)on1 (stereo not drawn) | -12 | . | . | -2 | . | . | .
O=C(Nc1nnc(-c2ccccn2)o1)c1cccc(Cl)c1 | 5 | 10 | -2 | 0 | -3 | 0 | .
CCOC(=O)C1CCN(C(=O)COc2ccc3c(C)cc(=O)oc3c2)CC1 | 42* | 9 | 7 | 1 | 3 | 0 | i
Nc1[nH]nc2nc3ccccc3cc12 | -29 | -3 | -1 | 3 | -16 | 0 | .
O=C(Nc1nnc(-c2ccc3c(c2)CCCC3)o1)c1ccccc1Cl | 8 | -1 | 6 | 0 | 29 | 0 | .
O=c1c(Cl)c(N/N=C/c2ccc(Cl)cc2)cnn1-c1ccccc1 | 42* | 3 | 7 | 0 | -8 | 0 | i
COc1ccc(C2=NNC(=O)C2(C)Br)cc1 (stereo not drawn) | 13 | . | . | 0 | . | . | .
COc1ccc2sc(-c3ccc(S(C)(=O)=O)cc3)c(-c3ccc(SC)cc3)c2c1 | -94 | 12 | 11 | 0 | . | . | .
O=C(O)c1sc2cc(C(F)(F)F)cnc2c1-c1cccs1 | 41* | -3 | 1 | 0 | 6 | 0 | +
Cc1ccc2cc3cc(C(=O)NCCC(C)C)oc3nc2c1 | -118 | -2 | -7 | 0 | -8 | -12 | .
Cc1cc(=O)oc2cc(NC(=O)CN3C(=O)NC(C)(c4ccccc4)C3=O)ccc12 (stereo not drawn) | 58* | -5 | 2 | 3 | 6 | 0 | +
C[C@H]1CN([C@@H](C)CO)C(=O)CCCn2nncc2CO[C@@H]1CN(C)Cc1ccccc1 | 0 | . | . | 0 | . | . | .
CCCCc1ccc(-n2nnnc2SCC(=O)Nc2cc(OC)c([N+](=O)[O-])cc2C)cc1 | 0 | -5 | 6 | 1 | 6 | 0 | .
CCCCNC(=O)c1cc2c(C)cc(C)cc2[nH]1 | 44* | 2 | -4 | 0 | 10 | 0 | i
COCCNC(=O)CSc1ccc(-c2nc3ccccc3[nH]2)cn1 | 49* | 1 | 12 | 1 | 1 | 0 | +
CCCCn1nnnc1C(c1cc2ccccc2o1)N(C)Cc1ccc(Cl)cc1 (stereo not drawn) | 6 | . | . | . | . | . | .
SMILES | Neddyl block | procasp7 counter | procasp3 activ | GAA850 FXN act | Calb FLC | HIF activator | Neddyl inh conf
Cc1sc2nc(C(C)C)nc(SCC(=O)NC3CC3)c2c1C | -29 | 0 | 10 | -2 | 3 | -2 | .
CC(C)Cc1csc(NC(=O)c2ccc(Cl)cc2)c1C(=O)O | 45* | -8 | 2 | 3 | 10 | 0 | i
CCOC(=O)c1cccc(Nc2ncnc3ccc(C)cc23)c1 | 40* | 8 | -4 | 0 | 5 | 0 | i
O=S1(=O)C[C@H](N2CCC[C@@H]2CO)[C@@H](COCc2ccccc2)N1 | 7 | . | . | . | . | . | .
CCOC(=O)C1(C)NC(c2ccc(OC)cc2OC)C2C(=O)N(CC)C(=O)C21 (stereo not drawn) | 0 | 5 | 9 | 1 | -2 | 528* | .
CC(=O)Oc1ccc2nc(/C=C/c3ccccc3)oc(=O)c2c1 | 45* | 11 | -2 | 0 | -3 | 0 | i
CCOC(=O)C1=C(C)NC(C)=C(C(=O)OCC)C1C(=O)OCC(=O)NC1CCCCC1 | 39* | 7 | -2 | -2 | . | . | i
Nc1ncnc2oc(-c3ccco3)c(-c3ccco3)c12 | 43* | 1 | 7 | 4 | 16 | 0 | .
COC(=O)[C@@]12C[C@@H](CC(=O)NCC3CCCCC3)C(=O)N(Cc3ccccc3)C1=CCC(C)(C)C2 | -9 | . | . | . | . | . | .
Cc1ccc(C(=O)CC(=O)COc2ccc(Cl)cc2)cc1 | 14 | -1 | 0 | 2 | 114* | 1 | .
O=C(COC(=O)/C=C/c1cccc(Br)c1)NCc1ccco1 | -2 | -1 | -7 | 3 | -2 | -1 | .
N#C/C(=C/c1ccccc1)c1nn(CCO)c(N)c1C#N | -13 | 3 | 9 | 2 | 2 | -6 | .
CC1(Cc2ccccc2Cl)C(=O)Nc2ccc(OC(F)(F)F)cc21 (stereo not drawn) | 0 | . | . | 0 | . | . | .
COc1ccc(-c2cc(C(=O)NCC(c3ccco3)N(C)C)c3ccccc3n2)cc1OC (stereo not drawn) | 41* | 0 | 11 | -1 | 1 | 1 | i
Brc1ccc(CSc2nnc(-c3cnccn3)n2Cc2ccco2)cc1 | -1 | -2 | 3 | 1 | 99* | 0 | .
CCN(CC)c1cc(C)c2cc(NC(=O)c3ccccc3OC)ccc2n1 | 43* | -4 | -4 | 0 | -3 | 2 | i

From PubChem
